In ChEMBL document CHEMBL1136934, “Synthesis of some novel organic nitrates and comparative in vitro study of their vasodilator profile” (J Med Chem, 2009):

What was measured:
Aorta [1] = test: Ratio of EC50 for vasodilatory activity in Wistar rat endothelium-denuded cross tolerant thoracic aortic ring preincubated with 0.55 mM GTN for 1 hr followed by washing to EC50 for vasodilatory activity in Wistar rat endothelium-denuded thoracic aortic ring; format: functional
How it was run: (§1)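 Endothelium-denuded helical rat aortic strips. After 1 h equilibration, strips were incubated in 0.55 mM GTN for 1 h, then washed extensively for 1 h. Cumulative concentration-response curves were then run on contracted strips. EC50 (µM, mean ± SE, n = 3-15) was compared with untreated strips.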

Aorta [2] = test: Vasodilatory activity in Wistar rat endothelium-denuded thoracic aortic ring assessed as inhibition of phenylephrine-induced contraction drug treated 30 mins after ALDH2 inhibitor chloral hydrate treatment; format: functional, tissue-based; conditions: 0.5 h
Aorta [3] = test: Ratio of EC50 for vasodilatory activity in Wistar rat endothelium-denuded thoracic aortic ring in presence of benomyl to EC50 for vasodilatory activity in Wistar rat endothelium-denuded thoracic aortic ring; format: functional
Aorta [4] = test: Vasodilatory activity in Wistar rat endothelium-denuded thoracic aortic ring assessed as inhibition of phenylephrine-induced contraction drug treated 30 mins after 1 uM soluble guanylate cyclase heme site inhibitor ODQ treatment; format: functional, tissue-based; conditions: 0.5 h
Aorta [5] = test: Ratio of EC50 for vasodilatory activity in Wistar rat endothelium-denuded thoracic aortic ring in presence of chloral hydrate to EC50 for vasodilatory activity in Wistar rat endothelium-denuded thoracic aortic ring; format: functional
Aorta [6] = test: Vasodilatory activity in Wistar rat endothelium-denuded thoracic aortic ring assessed as inhibition of phenylephrine-induced contraction drug treated 30 mins after ALDH2 inhibitor benomyl treatment; format: functional, tissue-based; conditions: 0.5 h
Aorta [7] = test: Vasodilatory activity in Wistar rat endothelium-denuded cross tolerant thoracic aortic ring assessed as inhibition of phenylephrine-induced contraction preincubated with 0.55 mM GTN for 1 hr followed by washing; format: functional, tissue-based; how it was run: as §1
Aorta [8] = test: Vasodilatory activity in Wistar rat endothelium-denuded thoracic aortic ring assessed as inhibition of phenylephrine-induced contraction; format: functional, tissue-based
How it was run: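 Endothelium removed from rat aorta; three helically cut strips per aorta. Once agonist contraction plateaued, cumulative vasodilator concentrations were added. EC50 (µM) given as mean ± SE, n = 3-15.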

Row | SMILES | Ratio EC50 (Aorta [1]) | EC50 (Aorta [2]) [nM] | Ratio EC50 (Aorta [3]) | EC50 (Aorta [4]) [µM] | Ratio EC50 (Aorta [5]) | EC50 (Aorta [6]) [nM] | EC50 (Aorta [7]) [µM] | EC50 (Aorta [8]) [nM]
1 | O=[N+]([O-])OCC(CO[N+](=O)[O-])O[N+](=O)[O-] [NITROGLYCERIN] | 152 | 940 | 14 | > 100 | 32 | 420 | 4.4 | 29
2 | O=[N+]([O-])OCCCCc1ccccc1 | 30 | 1100 | 3.4 | 66 | 7.3 | 510 | 4.5 | 150
3 | O=[N+]([O-])OCCCc1ccccc1 | 125 | 3000 | 9.4 | > 100 | 19 | 1500 | 20 | 160
4 | O=[N+]([O-])OC[C@H](CCc1ccccc1)O[N+](=O)[O-] | 49 | 370 | 3.3 | 30 | 7.6 | 160 | 2.4 | 49
5 | O=[N+]([O-])OC[C@@H](CCc1ccccc1)O[N+](=O)[O-] | 33 | 270 | 2.4 | 29 | 5.5 | 120 | 1.6 | 49
6 | O=[N+]([O-])OC[C@@H](Cc1ccccc1)O[N+](=O)[O-] | 102 | 1200 | 10 | > 100 | 19 | 630 | 6.4 | 63
7 | O=[N+]([O-])OC[C@H](Cc1ccccc1)O[N+](=O)[O-] | 100 | 1200 | 9.8 | > 100 | 20 | 600 | 6.1 | 61
